# Measured values reported in PMC8775362 (Molecular pharmaceutics, 2021).
# Read-outs that look alike come from different tables or passages of the source. Non-standard residues stand in square brackets, D forms with d. Residues, ends and D or L forms follow the SMILES beside them. *: point of attachment. 5FAM = O=C1OC2(c3ccc(O)cc3Oc3cc(O)ccc32)c2ccc(C(=O)*)cc21; Trp(6-Cl) = N[C@@H](Cc1c[nH]c2cc(Cl)ccc12)C(=O)O; pY = N[C@@H](Cc1ccc(OP(=O)(O)O)cc1)C(=O)O; Ac3c = NC1(C(=O)O)CC1; Aib = CC(C)(N)C(=O)O; βAla = NCCC(=O)O
# Key:
# MDM2 = conditions: cited from earlier work
# [1] = tested on: SJSA-1 human osteosarcoma cells; test: Cell uptake and specificity of [^18F]6 in SJSA-1 cells; format: cell-based
# Procedure, shortened: (§1)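 Cells (HepG2 in MEM, SJSA-1 in RPMI 1640, both with 10% FBS) were seeded at 2×10^5/well and held overnight at 37°C. Medium was swapped for serum-free medium holding 18.5 kBq tracer; incubation was at 37°C for 0.5, 1 or 2 h. Blocking used unlabeled parent inhibitor, either 5–50 µM for 1 h or 25 µM for the time course.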
# P-glycoprotein = conditions: neuroblastoma cells; cited from earlier work
# [2] = tested on: HepG2 human hepatocellular carcinoma cells; test: Cell uptake and specificity of [^18F]6 in HepG2 cells; format: cell-based
# Procedure, shortened: as §1
# [3] = cited from earlier work
smiles,measurement,setting,value
CSCC[C@H](NC(=O)[C@H](Cc1ccccc1)NC(=O)CCNC(=O)CCNC(=O)c1ccc2c(c1)C(=O)OC21c2ccc(O)cc2Oc2cc(O)ccc21)C(=O)NC(C)(C)C(=O)N[C@@H](Cc1ccc(OP(=O)(O)O)cc1)C(=O)N[C@@H](Cc1c[nH]c2cc(Cl)ccc12)C(=O)N[C@@H](CCC(=O)O)C(=O)NC1(C(=O)N[C@@H](CC(C)C)C(=O)N[C@@H](CC(N)=O)C(N)=O)CC1 [5-FAM-PMDM6] ({5FAM-βAla-βAla}-FM[Aib][pY][Trp(6-Cl)]E[Ac3c]LN-NH2; N-terminus and C-terminus assumed),Kd,"MDM2; read-out: binding affinity (Kd) towards MDM2, literature, same assay",1 ± 0.1 nM
"COc1cc(C(=O)O)ccc1NC(=O)[C@@H]1N[C@@H](CC(C)(C)C)[C@](C#N)(c2ccc(Cl)cc2F)[C@H]1c1cccc(Cl)c1F [RG7388, Idasanutlin]",inhibition at 50 µM,"[1]; Homo sapiens, SJSA-1, 1 h, read-out: inhibition of [^18F]6 uptake",> 80%
same,effect of blocking on [^18F]6 uptake,"[1]; SJSA-1, 25 μM RG7388, all time points 30-120 min",significantly decreased
same,substrate of P-glycoprotein,P-glycoprotein,not a good substrate
same,effect of blocking on [^18F]6 uptake,"[2]; HepG2, 25 μM RG7388, all time points 30-120 min",significantly decreased
same,inhibition at 50 µM,"[2]; Homo sapiens, HepG2, 1 h, read-out: inhibition of [^18F]6 uptake",> 80%
same,stability in humans in vivo,[3],fully stable
COc1ccc2[nH]c3c(-c4cccc5ccccc45)nccc3c2c1 [SP-141],Kd,MDM2; read-out: binding affinity Kd,43 nM
